Article PMC11649739 (Clinical Pharmacokinetics, 2024)
Several values for one entry are separate records, joined by “and”; a condition that tells them apart may be missing. Equal entries are not always repeated. Where two headings read alike, the source gives them in different places.

How the values were obtained:
[1] = assay type: in vivo, human
In short: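 Ensitrelvir was dosed once daily, 375 mg on day 1 then 125 mg on days 2–5, or 750/250 mg. A population PK model was fitted to 8034 plasma concentrations from 2060 healthy and SARS-CoV-2-infected participants: two-compartment, first-order absorption, with covariates tested on CL/F. Empirical Bayesian estimates from the final model were used to calculate individual exposures for SCORPIO-SR phase III participants.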

[2] = body weight 35.0 and 156.0 kg vs median
[3] = final model no. 511, body weight 62.6 kg
[4] = 125 mg group: 375 mg on day 1 and 125 mg on days 2–5
[5] = 125 mg group: 375 mg on day 1 and 125 mg on days 2–5, Bayesian-estimated
[6] = 125 mg group: 375 mg on day 1 and 125 mg on days 2–5, day 1
[7] = 125 mg group: 375 mg on day 1 and 125 mg on days 2–5, day 5
[8] = 250 mg group: 750 mg on day 1 and 250 mg on days 2–5
[9] = 250 mg group: 750 mg on day 1 and 250 mg on days 2–5, Bayesian-estimated

Cn1cnc(Cn2c(=O)[nH]/c(=N\c3cc4cn(C)nc4cc3Cl)n(Cc3cc(F)c(F)cc3F)c2=O)n1 [ensitrelvir]
Interindividual variability of CL/F (base model): 28.9% | Interindividual variability of Ka (base model): 88.1% | Interindividual variability of Vc/F (base model): 23.2% | range of the ratios of the minimum and maximum values to the median of BW for AUC [2]: 0.623–1.353 | range of the ratios of the minimum and maximum values to the median of BW for Cmax [2]: 0.410–1.741 | Interindividual variability of CL/F, Estimate (95% CI) (final model no. 511): 21.3% and 21.3 (19.7–22.8) % | Interindividual variability of Ka, Estimate (95% CI) (final model no. 511): 72.9% and 72.9 (64.3–80.6) % | Interindividual variability of Vc/F, Estimate (95% CI) (final model no. 511): 14.7% and 14.7 (12.8–16.3) % | Intraindividual variability: additive residual error, Estimate (95% CI) (final model no. 511): 0.0317 (0.0224–0.0410) µg/mL | Intraindividual variability: proportional residual error, Estimate (95% CI) (final model no. 511): 19.9 (18.5–21.3) % | Q/F, Estimate (95% CI) (final model no. 511): 0.539 (0.321–0.757) L/h | Vp/F, Estimate (95% CI) (final model no. 511): 2.50 (1.80–3.20) L | CL/F, Estimate (95% CI) [3]: 0.211 (0.208–0.214) L/h | Vc/F, Estimate (95% CI) [3]: 14.7 (13.9–15.5) L | Additive residual error, Bootstrap estimate Median (95% CI) (final model no. 511, bootstrap): 0.0331 (0.00945–0.0570) µg/mL | CL/F, Bootstrap estimate Median (95% CI) (final model no. 511, bootstrap): 0.211 (0.207–0.214) L/h | Effect of body weight on Vc/F, Bootstrap estimate Median (95% CI) (final model no. 511, bootstrap): 1.04 (0.959–1.11) | Effect of food on Ka, Bootstrap estimate Median (95% CI) (final model no. 511, bootstrap): 0.599 (0.447–1.00) | Effect of formulation on Ka, Bootstrap estimate Median (95% CI) (final model no. 511, bootstrap): 0.367 (0.280–0.469) | Interindividual variability of CL/F, Bootstrap estimate Median (95% CI) (final model no. 511, bootstrap): 21.3 (20.0–23.0) % | Interindividual variability of Ka, Bootstrap estimate Median (95% CI) (final model no. 511, bootstrap): 72.1 (64.4–80.4) % | Interindividual variability of Vc/F, Bootstrap estimate Median (95% CI) (final model no. 511, bootstrap): 14.6 (12.7–16.5) % | Ka, Bootstrap estimate Median (95% CI) (final model no. 511, bootstrap): 1.50 (1.23–1.80) 1/h | Proportional residual error, Bootstrap estimate Median (95% CI) (final model no. 511, bootstrap): 19.8 (18.6–21.2) % | Q/F, Bootstrap estimate Median (95% CI) (final model no. 511, bootstrap): 0.534 (0.331–0.823) L/h | Vc/F, Bootstrap estimate Median (95% CI) (final model no. 511, bootstrap): 14.8 (13.9–15.5) L | Vp/F, Bootstrap estimate Median (95% CI) (final model no. 511, bootstrap): 2.49 (1.74–3.26) L | Effect of formulation on Ka, Estimate (95% CI) (final model no. 511, multiplier, tablet vs suspension): 0.362 (0.262–0.462) | Effect of body weight on Vc/F, Estimate (95% CI) (final model no. 511, power exponent on body weight/62.6): 1.04 (0.960–1.12) | Ka, Estimate (95% CI) (final model no. 511, typical value (suspension, not within 2 h after a meal)): 1.50 (1.25–1.75) 1/h | Entire AUC, Maximum [1, 4]: 4429 µg·h/mL | Entire AUC, Minimum [1, 4]: 1404 µg·h/mL | Entire Cmax, Maximum [1, 4]: 46.8 µg/mL | Entire Cmax, Minimum [1, 4]: 14.3 µg/mL | CL/F, Maximum [1, 5]: 0.400 L/h | CL/F, Mean [1, 5]: 0.216 L/h | CL/F, Median [1, 5]: 0.212 L/h | CL/F, Minimum [1, 5]: 0.116 L/h | Vc/F, Maximum [1, 5]: 34.4 L | Vc/F, Mean [1, 5]: 15.1 L | Vc/F, Median [1, 5]: 14.7 L | Vc/F, Minimum [1, 5]: 7.66 L | AUC_d1, Maximum [1, 6]: 784.7 µg·h/mL | AUC_d1, Minimum [1, 6]: 127.0 µg·h/mL | Cmax_d1, Maximum [1, 6]: 41.0 µg/mL | Cmax_d1, Mean [1, 6]: 23.4 µg/mL | Cmax_d1, Median [1, 6]: 22.9 µg/mL | Cmax_d1, Minimum [1, 6]: 10.3 µg/mL | AUC_d5, Maximum [1, 7]: 1156 µg·h/mL | AUC_d5, Minimum [1, 7]: 224.5 µg·h/mL | Cmax_d5, Maximum [1, 7]: 46.8 µg/mL | Cmax_d5, Mean [1, 7]: 26.6 µg/mL | Cmax_d5, Median [1, 7]: 26.2 µg/mL | Cmax_d5, Minimum [1, 7]: 14.3 µg/mL | Entire AUC, Maximum [1, 8]: 9652 µg·h/mL | Entire AUC, Minimum [1, 8]: 3090 µg·h/mL | Entire Cmax, Maximum [1, 8]: 104 µg/mL | Entire Cmax, Minimum [1, 8]: 31.9 µg/mL | CL/F, Maximum [1, 9]: 0.353 L/h | CL/F, Mean [1, 9]: 0.201 L/h | CL/F, Median [1, 9]: 0.198 L/h
